Compound activity: PubChem, Johns Hopkins Ion Channel Center
KCNQ1 act: potentiates or activates the human KCNQ1 potassium channel; CHO-K1 KCNQ1, thallium flux FluxOR fluorescence; active compounds read high; B-score at 10 µM; P51787; actives 0.35% (n = 310,000);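 active means fluorescence ratio B-score, a plate-corrected score, at least three library SD, with initial intensity B-score within 5 SD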
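Assay system: CHO-K1 cells stably expressing KCNQ1. Medium: assay buffer for compound exposure, DMSO matched across wells. Timing: 37 °C overnight plating, 90-min dark dye load, 20-min compound pretreatment. Signal: kinetic FluxOR fluorescence, 10 s baseline plus 110 s post-stimulus.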
KCNK3 inh: human KCNK3 channel inhibition, primary screen. O14649. CHO-KCNK3 thallium flux, FluxOR fluorescence; active compounds read low. B-score at 10 µM. actives 0.84% (n = 340,000). AID 602410;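 active means B-score under library mean minus 4 SD, starting fluorescence ratio at most library mean plus 5 SD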;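 further: more negative B-score means stronger inhibition of thallium flux through KCNK3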
hERG rescue: shields human hERG channel from block by proarrhythmic agents | Q12809 | activation (rescue from dofetilide block), less the hit threshold, % at 10 µM | actives 0.51% (n = 310,000) | CHO-hERG, FluxOR thallium flux, dofetilide IC70 present;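 active means activation above the mean of controls blocked by dofetilide plus 5 SD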;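 further: thallium influx through hERG after potassium depolarization seen as dye fluorescence rise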
KCNQ1 inh: human KCNQ1 channel inhibition; P51787; CHO-K1 KCNQ1, FluxOR thallium flux fluorescence; active compounds read high; B-score at 10 µM; actives 1.3% (n = 310,000); AID 2642;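 active means compounds whose thallium flux B-score, printed positive for inhibition, exceeds three library SD while starting fluorescence stays within three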;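 further: channel opened by potassium depolarization with thallium stimulus after 20 min compound exposure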
KCNK9 inh: blocks the human KCNK9 two-pore domain potassium channel | HEK293 KCNK9, FluxOR thallium flux fluorescence; active compounds read low | actives 1.2% (n = 310,000) | B-score at 10 µM | Q9NPC2;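 active means ratio B-score over 3 SD below the library mean, with starting fluorescence within 5 SD of its mean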;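 further: negative B-score means less thallium flux so channel inhibition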
Target sequence (Q9NPC2 whole entry, looked up, the tested form may be a part): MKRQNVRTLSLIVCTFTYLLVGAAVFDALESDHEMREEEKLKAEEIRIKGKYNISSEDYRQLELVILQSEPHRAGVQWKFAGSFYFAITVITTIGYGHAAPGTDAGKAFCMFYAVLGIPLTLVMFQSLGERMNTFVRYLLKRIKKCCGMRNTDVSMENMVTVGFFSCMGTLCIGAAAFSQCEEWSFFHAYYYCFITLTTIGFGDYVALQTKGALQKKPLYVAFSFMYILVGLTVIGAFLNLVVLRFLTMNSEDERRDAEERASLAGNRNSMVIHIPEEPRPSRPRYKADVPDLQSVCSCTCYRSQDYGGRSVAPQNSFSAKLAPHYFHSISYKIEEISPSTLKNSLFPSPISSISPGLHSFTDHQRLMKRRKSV
Active calls of the source: *; i = inactive; x = no result shown. Rows were chosen to be rich in hits. Some 3.1% of all compounds tested hit in one or more screens of this group.

SMILES	KCNQ1 act	KCNK3 inh	hERG rescue	KCNQ1 inh	KCNK9 inh
CCN1C(=O)C(=O)N(CC(=O)N2CCC(C)Sc3ccccc32)C1=O (stereo unspecified)	x	i	x	x	x
O=C(C1CCN(S(=O)(=O)c2cccc3nsnc23)CC1)N1CCc2ccccc21	i	i	-2.4	i	i
c1ccc2c(NCCc3c[nH]c4ccccc34)c3ccccc3nc2c1	i	i	-16.9	7*	i
S=C(NCCC(c1ccccc1)c1ccccc1)Nc1cccc(Cl)c1	i	i	-8.3	9*	i
CCCOc1cc(N(CC)CC)ccc1/C=C(/C#N)c1nc2ccc(C)cc2[nH]1	i	i	-18.4	i	-11.2*
Cc1cccn2c(=O)c3cc(C(=O)NC4CCCC4)c(=N)n(Cc4ccc(F)cc4)c3nc12	i	i	-18.6	i	i
Cc1cccc(-c2cc3nc4c(c(NCc5ccco5)n3n2)CCCC4)c1	i	i	-9.1	i	-7.22*
O=C(c1ccc(NS(=O)(=O)/C=C/c2ccccc2)cc1)N1CCCCC1	i	i	-10.9	i	i
O=C(OCc1cccc(C(F)(F)F)c1)c1ccc[nH]c1=O	i	i	-7.4	i	i
COc1ccc(C(=O)Nc2cccc(OC(=O)c3ccc(C)c(C)c3)c2)cc1	i	i	-17.2	6*	i
CCCSC1=C(C#N)C(c2cccs2)C(C(=O)Nc2ccccc2)=C(C)N1 (stereo unspecified)	i	i	-14.4	12*	i
O=C1CCC(C(=O)N2CCCCO2)CN1Cc1ccc(Cl)cc1 (stereo unspecified)	i	i	1.1	i	i
COc1ccccc1NC(=O)NCCCCc1ccccc1	i	i	-3.7	i	i
CCOC(=O)CN1NC2(CCC(C)CC2)NC1=S (stereo unspecified)	i	i	-8.2	i	i
CCn1c(SCc2ccc(C(=O)OC)o2)nc2sc3c(c2c1=O)CCCC3	i	i	-5.8	i	-7.86*
c1ccc(CN(Cc2cccs2)C(c2cccs2)c2nnnn2C2CCCC2)cc1 (stereo unspecified)	i	i	-6.5	i	-7.54*
CCC1CCCCN1C(=S)NC(=O)c1ccc([N+](=O)[O-])cc1 (stereo unspecified)	18*	i	16.3*	i	i
Cc1ccc(S(=O)(=O)n2c(CN3CCCC(C)C3)nc3ccccc32)cc1 (stereo unspecified)	i	i	-1.2	i	-7.46*
O=C(Nc1ccc(C(=O)O)cc1)/C(=C\c1ccc2c(c1)OCO2)NC(=O)c1ccc(Br)cc1	10*	i	-4.8	i	i
Cc1ccc(C(C)C)c(OCC(=O)OCC(=O)NC2CC2)c1	x	i	x	x	x
CC(=O)Nc1ccc(S(=O)(=O)N(C)CC(=O)OC(C)C(=O)N(C)Cc2ccccc2)cc1 (stereo unspecified)	i	i	-0.1	i	i
OCCN(Cc1cccnc1)Cc1ccccn1	x	i	x	x	x
COc1ccccc1CN1C(=O)CN(C2CCCCCC2)C(=O)C1c1ccc(F)cc1 (stereo unspecified)	i	i	-12.1	i	i
COc1cccc(C(=O)N2CCN(C(=O)c3ccc(-c4ccccc4)cc3)CC2)c1OC	i	i	-6.3	i	i
O=[N+]([O-])c1ccc(/C=N/Nc2nc(N3CCCCCC3)nc(N3CCCCCC3)n2)o1	i	i	-12.2	6*	-6.99*
SMILES	KCNQ1 act	KCNK3 inh	hERG rescue	KCNQ1 inh	KCNK9 inh
S=c1nc(-c2ccccc2)[nH]c2ccc(Br)cc12	101*	i	58.9*	i	i
CCC1=C([N+](=O)[O-])C(c2ccc3c(c2)OCO3)NC(=O)N1 (stereo unspecified)	i	i	-5.5	i	i
Cc1cccc(C)c1NC(=O)COC(=O)CN1C(=O)C2CCCCC2C1=O (stereo unspecified)	x	i	x	x	x
CC(C)(C)OC(=O)N[C@@H](COCc1ccccc1)C(=O)N[C@@H](CO)[C@H](O)[C@@H]1C[C@@H]1C(=O)NC1CCCCC1	i	i	-3.6	i	i
CCc1nnc(NC(=O)COC(=O)c2cc(OC)cc(OC)c2)s1	x	i	x	x	x
CCOc1cc2c(cc1C=O)OC(C)C2 (stereo unspecified)	i	i	-5.7	i	i
COc1ccc(-n2cnc3ccccc3c2=O)c([N+](=O)[O-])c1	i	i	5.5*	i	i
Cc1ccc(S(=O)(=O)Oc2ccccc2/C=C2/SC(=O)NC2=O)cc1	i	i	-10.9	9*	i
CCOC(=O)c1cc2c(=Cc3ccc(N(C)C)cc3)c3ccccc3n2[n+]1C	x	-10.7*	x	x	x
CC1Sc2ccc(S(=O)(=O)CCC(=O)Nc3ccc(C(C)C)cc3)cc2NC1=O (stereo unspecified)	i	i	-14.4	i	i
CCOC(=O)c1cc(=O)n2nc(-c3ccc(C)cc3)nc2s1	i	i	-9.5	7*	i
NC(=O)c1cccc(N=Cc2cc(Cl)cc(Cl)c2O)c1	10*	i	6.5*	i	i
Cn1cc(/C=C2\SC(=S)N(NC(=O)c3ccccc3)C2=O)c2ccccc21	i	i	9.5*	i	i
COc1ccc(/C=C/c2ccc3c(Br)ccc(O)c3n2)cc1	i	i	-7.7	i	i
Cc1ncsc1C(=O)N1N=C2/C(=C/c3ccccc3)CCCC2C1c1ccccc1 (stereo unspecified)	i	i	-16.9	7*	-7.6*
CCN1CCN(c2ccc(N3CCN(S(=O)(=O)c4ccc(C)c([N+](=O)[O-])c4)CC3)nn2)CC1	i	i	-16.9	i	i
CCOc1ccccc1C(=O)NC(C)c1ccc2c(c1)OCO2 (stereo unspecified)	i	i	-10.2	i	i
COc1ccc([C@@H]2CC(=O)c3c(O)cc(O)cc3O2)cc1O	x	i	x	x	x
CC1=CC2=NC(=O)/C(=C\c3cccn3CCOc3cc(C)cc(C)c3)C(=N)N2O1	i	i	-5.4	i	-7.85*
CCn1c(CN2CCN(C(c3ccccc3)c3ccccc3)CC2)nc2c1c(=O)n(C)c(=O)n2C	i	i	-4.9	i	i
Cn1cc(/C=C/c2cc[n+](C)cc2)c2cc(F)ccc21	i	i	-35.9	i	i
O=C(NCc1nc2ncc(Br)cc2[nH]1)c1ccccc1	i	i	6.2*	i	i
COC(=O)c1ccccc1NC(=O)c1ccc2c(c1)OCCCO2	i	i	-6.0	i	-6.83*
CNC(=O)c1c(NC(=O)c2nc3ccccc3s2)sc2c1CCC2	i	i	-18.7	8*	-7.81*
Cc1ccc(Oc2ccccc2/C=C2\SC(=O)N(C)C2=O)cc1	i	i	-14.4	6*	i
C(#Cc1ccccc1)C[N+]1(CC#Cc2ccccc2)CCCCC1	i	i	-13.3	i	i
